Reference: ChEMBL document CHEMBL5346953, “Dual Piperidine-Based Histamine H3 and Sigma-1 Receptor Ligands in the Treatment of Nociceptive and Neuropathic Pain” (J Med Chem, 2023)
Calls of active or inactive are those of the source.

Legend:
Histamine H3 receptor [1] = biological target: T1, Histamine H3 receptor (Homo sapiens, UniProt Q9Y5N1); assay: Inhibition of recombinant human histamine H3 receptor stably expressed in HEK293 cells assessed as increase in cAMP accumulation in presence of forskolin incubated for 30 mins by TR-FRET LANCE assay; assay type: functional, cell-based
[2] = Neurotoxicity against mouse assessed as sedative effect at 15 mg/kg,ip observed after 30 mins of administration; assay type: toxicity, organism-based; conditions: in vivo, 0.5 h
Outline: (§1)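 Spontaneous locomotor activity was recorded in mice after i.p. dosing at 15 or 30 mg/kg, compared with vehicle, as a test of sedation. Analysis was one-way ANOVA. […]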

[3] = Neurotoxicity against mouse assessed as decrease in time spent on rod at 15 mg/kg,ip administration at 18 rpm by rotarod test; assay type: toxicity, organism-based; conditions: in vivo
Outline: (§2)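 Mice received 15 mg/kg i.p. or vehicle. Motor coordination was then measured as time on the rotarod, at 18 and 24 rpm, with a maximum of 60 s.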

[4] = Neurotoxicity against mouse assessed as decrease in time spent on rod at 15 mg/kg,ip administration at 24 rpm by rotarod test; assay type: toxicity, organism-based; conditions: in vivo; outline: as §2
[5] = Neurotoxicity against mouse assessed as reduction in spontaneous locomotor activity at 15 mg/kg,ip observed after 30 mins of administration; assay type: toxicity, organism-based; conditions: in vivo, 0.5 h; outline: as §1
[6] = Neurotoxicity against mouse assessed as reduction in spontaneous locomotor activity at 30 mg/kg,ip observed after 30 mins of administration; assay type: toxicity, organism-based; conditions: in vivo, 0.5 h; outline: as §1
[7] = Neurotoxicity against mouse assessed as effect in spontaneous locomotor activity by measuring effective dose at ip administration observed after 30 mins; assay type: toxicity, organism-based; conditions: in vivo, 0.5 h; outline: as §1
[8] = Neurotoxicity against mouse assessed as impairment of motor coordination at 15 mg/kg,ip administration at 18 rpm by rotarod test; assay type: toxicity, organism-based; conditions: in vivo; outline: as §2
[9] = Neurotoxicity against mouse assessed as impairment of motor coordination at 15 mg/kg,ip administration at 24 rpm by rotarod test; assay type: toxicity, organism-based; conditions: in vivo; outline: as §2
Mus musculus [10] = assay: Antinociceptive activity in Capsaicin-induced nociceptive mouse model assessed as reduction in paw licking at 10 to 30 mg/kg,ip administration followed by capsaicin treatment; assay type: functional, organism-based; conditions: dose 10-30 mg/kg
Outline: (§3)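 Capsaicin was injected intraplantarly into mice pretreated with 10, 15 or 30 mg/kg, with 1% Tween 80 as vehicle. Licking/biting time was scored for 5 min after injection, with 8–10 mice per group, as mean ± SEM. Analysis was one-way ANOVA with Dunnett's test. ED50 was estimated from the dose–response.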

Mus musculus [11] = assay: Antinociceptive activity in Capsaicin-induced nociceptive mouse model assessed as reduction in biting behavior at 10 to 30 mg/kg,ip administration followed by capsaicin treatment; assay type: functional, organism-based; conditions: dose 10-30 mg/kg; outline: as §3
Mus musculus [12] = assay: Effect in loperamide-induced antinociception mouse assessed as increase in struggle response latency at ip administration; assay type: functional, organism-based
Mus musculus [13] = assay: Antinociceptive activity in mouse assessed as effect on struggle response latency at 25 ug,ip administration; assay type: functional, organism-based; conditions: dose 25.0 µg
Mus musculus [14] = assay: Antinociceptive activity in loperamide-induced mouse assessed as increase in struggle response latency struggle response latency at 25 ug,ip administration in presence of PRE-084; assay type: functional, organism-based; conditions: dose 25.0 µg
Mus musculus [15] = assay: Antinociceptive activity in loperamide-induced mouse assessed as increase in struggle response latency struggle response latency at 25 ug,ip administration in presence of naloxone-methiodide; assay type: functional, organism-based; conditions: dose 25.0 µg
Mus musculus [16] = assay: Antiallodynic activity against oxaliplatin-induced peripheral neuropathy mouse model assessed as increase in pain threshold baseline at early phase at 5 mg/kg,ip followed by oxaliplatin treatment measured after 3 hrs by von frey test; assay type: functional
Outline: (§4)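 Mice with oxaliplatin-induced neuropathy were given the drug as a single dose at 5, 10 or 15 mg/kg. Tactile allodynia was measured by von Frey 3 h (early phase) and 7 days (late phase) after neuropathy induction. Thresholds are expressed relative to each group's pre-oxaliplatin baseline.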

Mus musculus [17] = assay: Antiallodynic activity against oxaliplatin-induced peripheral neuropathy mouse model assessed as increase in pain threshold baseline at late phase at 5 mg/kg,ip followed by oxaliplatin treatment measured after 7 days by von frey test; assay type: functional; conditions: time 7 day; outline: as §4
Mus musculus [18] = assay: Antiallodynic activity against oxaliplatin-induced peripheral neuropathy mouse model assessed as increase in pain threshold baseline at early phase at 10 mg/kg,ip followed by oxaliplatin treatment measured after 3 hrs by von frey test; assay type: functional; outline: as §4
Mus musculus [19] = assay: Antiallodynic activity against oxaliplatin-induced peripheral neuropathy mouse model assessed as increase in pain threshold baseline at late phase at 10 mg/kg,ip followed by oxaliplatin treatment measured after 7 days by von frey test; assay type: functional; conditions: time 7 day; outline: as §4
Mus musculus [20] = assay: Antiallodynic activity against oxaliplatin-induced peripheral neuropathy mouse model assessed as increase in pain threshold baseline at early phase at 15 mg/kg,ip followed by oxaliplatin treatment measured after 3 hrs by von frey test; assay type: functional; outline: as §4
Mus musculus [21] = assay: Antiallodynic activity against oxaliplatin-induced peripheral neuropathy mouse model assessed as increase in pain threshold baseline at late phase at 15 mg/kg,ip followed by oxaliplatin treatment measured after 7 days by von frey test; assay type: functional; conditions: time 7 day; outline: as §4
Mus musculus [22] = assay: Antiallodynic activity against oxaliplatin-induced peripheral neuropathy mouse model assessed as increase in pain threshold baseline at late phase at 5 mg/kg,ip administrated in presence of oxaliplatin measured after 7 days by von frey test; assay type: functional, organism-based; conditions: time 7.0 day; outline: as §4
Mus musculus [23] = assay: Analgesic activity in CCI-induced neuropathic pain mouse model assessed as increase in mechanical paw withdrawal threshold at 5 mg/kg,ip administration measured after 30 mins by von frey test; assay type: functional, organism-based
Outline: (§5)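 CCI mice tested 14 days after sciatic nerve injury. Groups received i.p. vehicle or drug at 5, 10 or 15 mg/kg. Baselines were taken before injection, with n = 7–8 per group. Read-outs were von Frey (ipsilateral and contralateral paw) at 30, 90 and 180 min, cold plate at 35, 95 and 185 min, and tail flick at 40, 100 and 190 min. Values are %MPE (mean ± SEM), analysed by one-way ANOVA with Bonferroni post hoc.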

Mus musculus [24] = assay: Analgesic activity in CCI-induced neuropathic pain mouse model assessed as increase in mechanical paw withdrawal threshold at 10 mg/kg,ip administration measured after 30 mins by von frey test; assay type: functional, organism-based; outline: as §5
Mus musculus [25] = assay: Analgesic activity in CCI-induced neuropathic pain mouse model assessed as increase in mechanical paw withdrawal threshold at 10 mg/kg,ip administration measured after 90 mins by von frey test; assay type: functional, organism-based; outline: as §5
Mus musculus [26] = assay: Analgesic activity in CCI-induced neuropathic pain mouse model assessed as increase in mechanical paw withdrawal threshold at 10 mg/kg,ip administration measured after 180 mins by von frey test; assay type: functional, organism-based; outline: as §5
Mus musculus [27] = assay: Analgesic activity in CCI-induced neuropathic pain mouse model assessed as increase in contralateral paw withdrawal threshold at 10 mg/kg,ip administration measured after 90 mins by von frey test; assay type: functional, organism-based; outline: as §5
Mus musculus [28] = assay: Analgesic activity in CCI-induced neuropathic pain mouse model assessed as effect on tactile allodynia at 5 mg/kg,ip administration measured after 30 to 180 mins by von frey test; assay type: functional, organism-based; conditions: time lower 30.0 min, time upper […]; outline: as §5
Mus musculus [29] = assay: Analgesic activity in CCI-induced neuropathic pain mouse model assessed as effect on tactile allodynia at 10 mg/kg,ip administration measured after 30 to 180 mins by von frey test; assay type: functional, organism-based; conditions: time lower 30.0 min, time upper […]; outline: as §5
Mus musculus [30] = assay: Analgesic activity in CCI-induced neuropathic pain mouse model assessed as effect on withdrawal threshold at 15 mg/kg,ip administration measured after 90 mins by von frey test; assay type: functional, organism-based; outline: as §5
Mus musculus [31] = assay: Analgesic activity in CCI-induced neuropathic pain mouse model assessed as effect on withdrawal threshold at 15 mg/kg,ip administration measured after 30 mins by von frey test; assay type: functional, organism-based; outline: as §5
Mus musculus [32] = assay: Analgesic activity in CCI-induced neuropathic pain mouse model assessed as effect on withdrawal threshold at 15 mg/kg,ip administration measured after 180 mins by von frey test; assay type: functional, organism-based; outline: as §5
Mus musculus [33] = assay: Analgesic activity in CCI-induced neuropathic pain mouse model assessed as effect on thermal stimuli at 5 to 15 mg/kg,ip administration measured after 35 mins by cold plate test; assay type: functional, organism-based; conditions: dose 5-15 mg/kg; outline: as §5
Mus musculus [34] = assay: Anti-hyperalgesic activity in CCI-induced neuropathic pain mouse model assessed as effect on thermal stimuli at 5 to 15 mg/kg,ip administration measured after 95 mins by cold plate test; assay type: functional, organism-based; conditions: dose 5-15 mg/kg; outline: as §5
Mus musculus [35] = assay: Analgesic activity in CCI-induced neuropathic pain mouse model assessed as effect on thermal stimuli at 5 mg/kg,ip administration measured after 185 mins by cold plate test; assay type: functional, organism-based; outline: as §5
Mus musculus [36] = assay: Analgesic activity in CCI-induced neuropathic pain mouse model assessed as effect on thermal stimuli at 10 mg/kg,ip administration measured after 185 mins by cold plate test; assay type: functional, organism-based; outline: as §5
Mus musculus [37] = assay: Analgesic activity in CCI-induced neuropathic pain mouse model assessed as effect on spinal response at 5 mg/kg,ip administration measured after 40 mins by tail flick test; assay type: functional, organism-based; outline: as §5
Mus musculus [38] = assay: Analgesic activity in CCI-induced neuropathic pain mouse model assessed as effect on spinal response at 10 mg/kg,ip administration measured after 40 mins by tail flick test; assay type: functional, organism-based; outline: as §5
Mus musculus [39] = assay: Analgesic activity in CCI-induced neuropathic pain mouse model assessed as effect on spinal response at 10 mg/kg,ip administration measured after 100 mins by tail flick test; assay type: functional, organism-based; outline: as §5
Mus musculus [40] = assay: Analgesic activity in CCI-induced neuropathic pain mouse model assessed as effect on spinal response at 10 mg/kg,ip administration measured after 190 mins by tail flick test; assay type: functional, organism-based; outline: as §5
[41] = biological target: Sigma non-opioid intracellular receptor 1 (Cavia porcellus, UniProt Q60492); assay: Displacement of [3H](+)-pentazocine from sigma 1 receptor in guinea pig brain membrane assessed as inhibition constant by liquid scintillation counter analysis; assay type: cell membranes
Histamine H3 receptor [42] = biological target: T1, Histamine H3 receptor; assay: Displacement of [3H]Nalpha-methylhistamine from recombinant human histamine H3 receptor stably expressed in HEK293 cells assessed as inhibition constant by competitive binding based radioligand depletion assay; assay type: cell-based
Mus musculus [43] = assay: Antinociceptive activity in mouse assessed as effect on struggle response latency at 100 ug,ip administration; assay type: functional, organism-based; conditions: dose 100.0 µg
Mus musculus [44] = assay: Antinociceptive activity in loperamide-induced mouse assessed as increase in struggle response latency struggle response latency at 100 ug,ip administration in presence of PRE-084; assay type: functional, organism-based; conditions: dose 100.0 µg
Mus musculus [45] = assay: Antinociceptive activity in loperamide-induced mouse assessed as increase in struggle response latency struggle response latency at 100 ug,ip administration in presence of naloxone-methiodide; assay type: functional, organism-based; conditions: dose 100.0 µg

T1 sequence (Q9Y5N1 whole entry): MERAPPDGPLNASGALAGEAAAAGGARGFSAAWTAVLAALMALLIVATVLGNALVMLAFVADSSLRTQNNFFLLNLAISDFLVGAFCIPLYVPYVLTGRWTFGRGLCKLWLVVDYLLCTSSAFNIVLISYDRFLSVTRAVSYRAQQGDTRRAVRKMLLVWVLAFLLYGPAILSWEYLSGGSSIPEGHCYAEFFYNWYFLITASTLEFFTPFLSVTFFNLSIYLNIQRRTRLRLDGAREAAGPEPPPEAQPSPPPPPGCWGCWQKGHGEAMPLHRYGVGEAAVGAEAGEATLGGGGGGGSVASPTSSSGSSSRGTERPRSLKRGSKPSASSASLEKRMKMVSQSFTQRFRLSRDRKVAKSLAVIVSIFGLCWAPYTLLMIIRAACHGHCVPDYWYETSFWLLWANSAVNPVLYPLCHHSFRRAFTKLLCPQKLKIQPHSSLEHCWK
Sigma non-opioid intracellular receptor 1, sequence (Q60492 whole entry): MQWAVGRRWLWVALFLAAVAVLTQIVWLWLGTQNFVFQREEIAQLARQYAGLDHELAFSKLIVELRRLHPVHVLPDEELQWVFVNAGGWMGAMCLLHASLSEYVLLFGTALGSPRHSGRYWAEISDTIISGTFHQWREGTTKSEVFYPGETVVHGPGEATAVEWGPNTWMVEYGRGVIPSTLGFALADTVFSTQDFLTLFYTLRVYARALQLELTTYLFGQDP

## c1ccc(Nc2ccc(OCCCN3CCCCC3)cc2)cc1
Histamine H3 receptor [1]
  IC50: 83.7 nM
[2]
  Activity: Toxic
[3]
  Activity: Toxic
[4]
  Activity: Toxic

## N#Cc1ccc(-c2ccc(OCCCN3CCC(c4ccncc4)CC3)cc2)cc1
Histamine H3 receptor [1]
  IC50: 215 nM
[5]
  Activity: Toxic
[6]
  Activity: Toxic
[7]
  ED50: 21.97 mg/kg
[8]
  Activity: Toxic
[9]
  Activity: Toxic
Mus musculus [10]
  Activity: Active
Mus musculus [11]
  Activity: Active
Mus musculus [12]
  Activity: Dose-Dependent Effect
Mus musculus [13]
  Activity: inactive
Mus musculus [14]
  Activity: inactive
Mus musculus [15]
  Activity: inactive
Mus musculus [16]
  Activity: 63.5%
Mus musculus [17]
  Activity: 77.7%
Mus musculus [18]
  Activity: 50.4%
Mus musculus [19]
  Activity: 67.6%
Mus musculus [20]
  Activity: 66.6%
Mus musculus [21]
  Activity: 69.3%
Mus musculus [22]
  Activity: inactive
Mus musculus [23]
  Activity: Active
Mus musculus [24]
  Activity: Active
Mus musculus [25]
  Activity: Active
Mus musculus [26]
  Activity: Active
Mus musculus [27]
  Activity: Active
Mus musculus [28]
  Activity: inactive
Mus musculus [29]
  Activity: inactive
Mus musculus [30]
  Activity: Active
Mus musculus [31]
  Activity: inactive
Mus musculus [32]
  Activity: inactive
Mus musculus [33]
  Activity: Active
Mus musculus [34]
  Activity: Active
Mus musculus [35]
  Activity: Active
Mus musculus [36]
  Activity: Active
Mus musculus [37]
  Activity: Active
Mus musculus [38]
  Activity: Active
Mus musculus [39]
  Activity: Active
Mus musculus [40]
  Activity: Active

## c1cc(OCCCN2CCCCC2)ccc1CN1CCCCC1 [JNJ-5207852]
[41]
  Ki: 1170 nM

## c1ccc(Cc2ccc(OCCCN3CCCCC3)cc2)cc1
Histamine H3 receptor [42]
  Ki: 27.5 nM

## c1ccc(-c2ccc(OCCCN3CCCCCC3)cc2)cc1
Histamine H3 receptor [1]
  IC50: 83.4 nM
[2]
  Activity: Toxic
[8]
  Activity: Toxic
[9]
  Activity: Toxic

## N#Cc1ccc(-c2ccc(OCCCN3CCCCC3)cc2)cc1
Histamine H3 receptor [42]
  Ki: 6.2 nM

## Cc1cc(OCCN2CCOCC2)nn1-c1ccc2ccccc2c1
Mus musculus [12]
  Activity: Dose-Dependent Effect
Mus musculus [43]
  Activity: inactive
Mus musculus [44]
  Activity: inactive
Mus musculus [45]
  Activity: inactive
